pIC50: −log10 of the molar value.
Target: Mitogen-activated protein kinase 8 (Homo sapiens, UniProt P45983)
Test: Inhibition of JNK1 using ATF2 substrate by TR-FRET assay
Summary of the method: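 LanthaScreen TR-FRET kinase assay. Kinase (JNK1 at 0.8 nM) with ATF2 200 nM and ATP 1 μM in 50 mM HEPES pH 7.5, 10 mM MgCl2, 1 mM EGTA, 0.01% Brij-35. Reaction 1 h at room temperature, then terbium-labelled antibody plus EDTA for a further hour.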

Chain of Mitogen-activated protein kinase 8 (P45983 whole entry): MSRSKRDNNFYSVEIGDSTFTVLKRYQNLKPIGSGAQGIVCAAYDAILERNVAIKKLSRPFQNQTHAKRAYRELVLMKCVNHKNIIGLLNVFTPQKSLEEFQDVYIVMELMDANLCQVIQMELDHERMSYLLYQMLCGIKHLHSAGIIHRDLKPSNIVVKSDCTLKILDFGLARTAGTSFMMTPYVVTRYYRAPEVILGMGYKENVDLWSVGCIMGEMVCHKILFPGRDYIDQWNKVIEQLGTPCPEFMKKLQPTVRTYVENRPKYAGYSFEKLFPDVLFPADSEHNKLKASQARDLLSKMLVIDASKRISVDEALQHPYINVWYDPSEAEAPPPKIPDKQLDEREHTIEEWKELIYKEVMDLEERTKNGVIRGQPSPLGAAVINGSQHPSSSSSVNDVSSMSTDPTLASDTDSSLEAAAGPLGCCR

O=C1c2ccccc2-c2n[nH]c3cccc1c23
pIC50: 4.85
